Hits are enriched below; roughly 1.7% of the tested compounds scored in any of these assays.
CCR6 antag: antagonists of human CCR6 receptor; P51684; CHO-K1 CCR6 PathHunter beta-arrestin, luminescence, CCL20-stimulated; inhibition, % at 20 µM; 340,000 tested, 0.49% active;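 active = compounds whose inhibition of the agonist-driven luminescence signal at 20 µM reaches about 50%, limit read from the data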;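 note: cells stimulated with CCL20 at 14 nM final; plate controls were DMSO with CCL20 for no effect and DMSO without agonist for full effect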
Target sequence (P51684 whole entry, looked up): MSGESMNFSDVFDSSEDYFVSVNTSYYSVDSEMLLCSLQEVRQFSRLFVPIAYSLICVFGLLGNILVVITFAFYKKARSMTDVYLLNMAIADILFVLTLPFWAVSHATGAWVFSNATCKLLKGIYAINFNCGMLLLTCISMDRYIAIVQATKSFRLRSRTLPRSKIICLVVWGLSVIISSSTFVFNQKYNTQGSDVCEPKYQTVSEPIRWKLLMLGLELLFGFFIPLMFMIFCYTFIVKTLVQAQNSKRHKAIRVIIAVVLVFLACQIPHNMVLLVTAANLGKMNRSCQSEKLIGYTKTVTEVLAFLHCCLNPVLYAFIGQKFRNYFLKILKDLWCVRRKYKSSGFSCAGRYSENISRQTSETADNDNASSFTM
B2AR ag: agonists of human beta-2 adrenergic receptor inducing internalization. 340,000 tested, 0.43% active. response, % (no concentration beside the values). AID 504454. Am2.2-beta2AR cells, FAP receptor internalization, flow cytometry;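 active = response above a set limit, near 3 SD of response in nonfluorescent compounds, cut at about 42% in these data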
APJ agonist: agonists of human APJ apelin receptor | activation, % at 20 µM | CHO-K1 APJ PathHunter beta-arrestin, luminescence; 0% DMSO wells, 100% apelin | 330,000 tested, 0.11% active | P35414;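 active = activation more than six SD over the plate average, tested at 20 µM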;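 note: 0% = DMSO alone and 100% = apelin-13 at 10 nM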
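Test system: CHO-K1 APJ beta-arrestin complementation cell line. Amount: cell density 1000 per well. Controls: DMSO negative, 10 nM Apelin-13 positive. Signal: luminescent beta-gal fragment complementation, chemiluminescent substrate. Read-out basis: agonist-driven arrestin binding to APJ. Timing: compound stimulation 90 min at 25 °C, detection 60 min.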
APJ antag: antagonists of human APJ apelin receptor. P35414. inhibition, % at 20 µM. 330,000 tested, 0.32% active. AID 2521. CHO-K1 APJ beta-arrestin complementation, luminescence;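 active = inhibition above about 40% at 20 µM, limit read from the data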;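 note: cells challenged with 10 nM apelin-13 agonist together with compound; plate controls were apelin-13 plus DMSO wells for no effect and DMSO wells lacking apelin-13 for full effect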
CXCR6 block: CXCR6 (human) receptor inhibition; inhibition, % at 20 µM; CHO-K1 PathHunter CXCR6 beta-arrestin, luminescence; O00574; 360,000 tested, 0.36% active; AID 602244; in the data active = inhibition above about 34%, passing the limit was not always enough;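 note: antagonist mode with CXCL16 agonist at 10 nM final; 0% = 10 nM CXCL16 with DMSO and 100% = unstimulated wells without agonist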
PfG6PD inh: PfG6PD (Plasmodium falciparum) enzyme inhibition | inhibition, % at 20 µM | AID 504690 | 350,000 tested, 0.78% active | PfGluPho enzyme, NADPH resazurin-diaphorase fluorescence;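 active = inhibition reaching at least a set limit at 20 µM in the primary screen, cut at about 59% in these data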;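 note: 0% = DMSO wells with substrate and 100% = DMSO wells lacking glucose-6-phosphate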
Numbers without * were called inactive; nt = no result given; ! = a repeat was not active.

SMILES	CCR6 antag	B2AR ag	APJ agonist	APJ antag	CXCR6 block	PfG6PD inh
CC(C)(C)c1ccc(/C=N/Nc2nncn2N)cc1	-12	-13	-1	1	0	57
C=CCn1c2ccccc2c2nnc(SCC(=O)Nc3cc(C)on3)nc21	55*	-5	-7	38	13	14
O=C(NC1=NCCS1)c1ccc(N2CCCC2=O)cc1	-1	48*	-2	8	6	2
C#CCOCCOCCOCCNc1nc(N2CCOCC2)nc(N2CCN(C(=O)CCCCCCCCCCNC(=O)[C@@H]([C@H](C)CC)n3cc(CCCCCN)nn3)CC2)n1	13	12	1	14	1	11
N#C/C(=C\c1cccc([N+](=O)[O-])c1)C(=O)NCc1cccnc1	3	2	4	-35	-5	48
CC(=O)c1sc(Nc2ccc(Oc3ccccc3)cc2)nc1C	nt	nt	nt	nt	-20	nt
CCOc1ccc(NCC(=O)c2ccc(C)cc2)cc1	68*	2	-2	6	51*	11
COc1cc(/C=C2/C(=O)NN(c3ccc(Cl)cc3)C2=O)ccc1OC(=O)c1ccco1	72*	10	-4	16	50*	-11
O=S(=O)(Nc1ccccc1-c1ccccc1)c1ccccc1	27	0	nt	nt	6	59
Cc1c(CCOC(=O)C2C3CC4CC(C3)CC2C4)sc[n+]1CC(=O)c1ccc(Br)cc1 (stereo unspecified)	53*!	40	-10	17	3	-1
Cc1ccc(C(=O)N/C(N)=N/c2nc3ccccc3o2)cc1	21	-5	-2	-25	6	-15
C#CCOCCOCCOCCNc1nc(N2CCN(C(=O)CCCCCCCCCCNC(=O)[C@H]([C@@H](C)CC)n3cc(CCCCN=C(N)N)nn3)CC2)nc(N2CCN(C(=O)CCCCCCCCCCNC(=O)[C@H]([C@@H](C)CC)n3cc(CCCCN=C(N)N)nn3)CC2)n1	nt	nt	71*	27	nt	nt
Cc1cccc(Cn2cnc3c(sc4nc(C)cc(C)c43)c2=O)c1	20	3	-1	7	20	5
O=C(/C=C/c1ccc2c(c1)OCO2)NCCSCc1ccc(Cl)cc1Cl	9	96*	-2	-11	3	15
CCCCCCn1c(SCC(=O)OC)nc2c1c(=O)[nH]c(=O)n2C	19	1	-4	-3	2	78*
CCOc1ccc2[nH]c(C(=O)N/N=C/c3ccc(OC)cc3)cc2c1	-6	52*	2	-5	-1	4
Cc1ccc2cccc(N=Cc3c(C)[nH]n(-c4ccccc4)c3=O)c2n1	89*	13	nt	nt	69*	-4
O=C(Oc1c(Cl)cc(Cl)c2cccnc12)c1cccc([N+](=O)[O-])c1	68*	5	-5	18	38	-22
O=C(CSc1ncccn1)N/N=C/c1cccc(OC2CSC2)c1	-8	-23	-3	-1	-6	14
O=C(C[n+]1cn(C(F)F)c2ccccc21)c1ccc(OC(F)F)cc1	-11	3	18*	-86	-13	4
CC12CC3OC3CC1CCC1C2CCC2(C)C1CCC21OCCO1 (stereo unspecified)	22	76*	nt	nt	-2	-11
O=C(CSc1nc2ccccc2[nH]1)N/N=C/c1ccco1	2	-9	-1	16	-8	-1
O=c1[nH]c(NNC(=S)NCc2ccccc2)nc2c1C1(CCCCC1)Cc1ccccc1-2	9	5	1	4	12	1
CC(C)COC(=O)N1CCCCC1c1cc(C(=O)NCc2ccc(F)cc2)no1 (stereo unspecified)	nt	nt	nt	nt	1	nt
C[C@H]1CN(C2CCCCC2)C(=O)[C@@H]1CC(=O)Nc1ccc(Br)cc1	nt	nt	nt	nt	1	18
SMILES	CCR6 antag	B2AR ag	APJ agonist	APJ antag	CXCR6 block	PfG6PD inh
C[C@H](NC(=O)COc1ccccc1)C(=O)OCC(=O)c1cc2ccccc2o1	76*	16	nt	nt	48*	-71
Cn1ncc(Cl)c1C(=O)NNC(=O)Nc1cccc2ccccc12	-7	4	5	-19	-12	-3
Cc1nc2ccccc2c(=O)n1-c1cccc(NC(=O)c2cccs2)c1	-2	-4	13	-2	-3	2
COc1ccc(N/C(N)=N/c2nc(C)cc(C)n2)cc1	nt	nt	nt	nt	-7	18
Cc1ccccc1NC(=O)CCNS(=O)(=O)c1ccc2c(c1)CCC(=O)N2	1	-5	-6	8	-5	-6
COc1ccc2sc(N(CCCN(C)C)C(=O)c3ccc(S(=O)(=O)N4CCCc5ccccc54)cc3)nc2c1	9	53*	-1	-6	6	27
O=C1c2cccc3cccc(c23)C(=O)N1c1ccc2ncccc2c1	7	70*	-3	-1	5	6
C#CCOCCOCCOCCNc1nc(N2CCN(C(=O)CCCCCCCCCCNC(=O)[C@H]([C@@H](C)CC)n3cc(CCCCCN)nn3)CC2)nc(N2CCN(C(=O)CCCCCCCCCCNC(=O)[C@@H]([C@H](C)CC)n3cc(CCCCCN)nn3)CC2)n1	nt	nt	55*	22	nt	nt
CCCn1c2ccccc2c2nnc(SCC(=O)Nc3ncccn3)nc21	63*	-1	-10	33	43*	1

Screening results (PubChem)
